Here are results for 5 molecules from ChEMBL document CHEMBL1123953, “Studies on prodrugs. 7. Synthesis and antimicrobial activity of 3-formylquinolone derivatives” (J Med Chem, 1988).

For one series, the system named is Serratia marcescens. The experiment in a line: In vitro inhibition of growth of Serratia marcescens (IAM1184). The format is functional. In short, it runs like this: (§1)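 Agar dilution using serial 2-fold dilutions in Mueller-Hinton agar, with plate concentrations 0.006 to 100 μg/mL. Inoculum approx. 10^6 cfu/mL. Plates incubated at 37 °C for 18 h. MIC taken as the lowest concentration preventing visible bacterial growth.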

The next series has as its system Klebsiella pneumoniae. The experiment in a line: In vitro inhibition of growth of Klebsiella pneumoniae (PC-1602). The series is classed as functional. An outline of the steps: as §1
In series [1] the test system is Escherichia coli. Nature of the series: In vitro Inhibition of growth of Escherichia coli(KC-14). The series is classed as functional. An outline of the steps:
as §1

A further series has as its system Pseudomonas aeruginosa. The experiment in a line: In vitro inhibition of growth of Pseudomonas aeruginosa(E-2). The series is classed as functional. In short, it runs like this: as §1
Series [2] relates to Escherichia coli. The experiment in a line: (§2) Inhibition of growth of Escherichia coli (KC-14) upon oral administration in mice(95%CL). The format is functional. An outline of the steps:
(§3)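 Male ddY mice (20 ± 2 g, groups of 10) infected intraperitoneally with 0.5 mL of E. coli KC-14 dilution at 10 or 100 times the 50% lethal dose. Compounds suspended in 0.5% sodium (carboxymethyl)cellulose and given orally 1 h postinfection. Survival scored after 1 week. ED50 derived with 95% confidence limits.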

A short description of series [3]: Area under the curve in concentration/ time. The series is classed as ADME. An outline of the steps:
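Mice dosed orally at 50 mg/kg (formyl prodrug at a dose equivalent to 50 mg/kg of parent acid), suspended in 0.5% sodium (carboxymethyl)cellulose. Mice killed by bleeding at 0.5, 1.0, 2.0 and 4.0 h. Blood centrifuged and serum drug levels measured by HPLC. AUC from the serum concentration–time curve, in μg/mL per hour.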

Another series concerns Staphylococcus aureus. The experiment in a line: Inhibition of growth of Staphylococcus aureus (FDA207PJC-1) after incubation at 37 degree Centigrade. The format is functional. In short, it runs like this:
as §1

For a further series, the system named is Bacillus subtilis. Nature of the series: In vitro inhibition of growth of Bacillus subtilis (ATCC 6633). The format is functional. An outline of the steps: as §1
For a further series, the system named is Proteus vulgaris. The experiment in a line: In vitro inhibition of growth of Proteus vulgaris(OX-19). The format is functional. An outline of the steps: as §1
The test system of series [4] is Mus musculus. Nature of the series: Serum levels in Mice 1 hr after Oral administration of 50 mg/kg; nd= Not detected. The format is functional, organism-based. Also on record: dose 50 mg/kg. An outline of the steps: (§4)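 Mice dosed orally at 50 mg/kg, suspended in 0.5% sodium (carboxymethyl)cellulose; prodrugs given at a dose equivalent to 50 mg/kg of parent acid. Mice killed by bleeding at 0.5, 1.0, 2.0 and 4.0 h, and serum obtained by centrifugation. Serum analysed by HPLC, eluting with 5% AcOH/MeOH (70/30). Values given with standard deviation.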

For series [5], the system named is Mus musculus. Nature of the series: Serum levels in Mice 0.5 hr after Oral administration of 50 mg/kg; nd= Not detected. The format is functional, organism-based. Also on record: dose 50 mg/kg. In short, it runs like this:
as §4

Series [6] relates to Mus musculus. The experiment in a line: Serum levels in Mice 2 hr after Oral administration of 50 mg/kg; nd= Not detected. Also on record: dose 50 mg/kg. The format is functional, organism-based. In short, it runs like this: as §4
Series [7] relates to Mus musculus. The experiment in a line: Serum levels in Mice 4 hr after Oral administration of 50 mg/kg; nd= Not detected. The format is functional, organism-based. The arrangement: dose 50 mg/kg. An outline of the steps:
as §4

The subject of series [8] is Mus musculus. The experiment in a line: (§5) Inhibition of growth of Escherichia coli (KC-14) upon oral administration in mice. The format is functional. An outline of the steps: (§6)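 Groups of 10 male ddY mice (20 ± 2 g) were inoculated intraperitoneally with 0.5 mL of E. coli KC-14 at 10 or 100 times the 50% lethal dose. Compounds, suspended in 0.5% sodium (carboxymethyl)cellulose, were given orally 1 h postinfection. Survival was scored after 1 week. ED50 is reported with 95% confidence limits.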

The subject of series [9] is Mus musculus. Described as §2. The format is functional. In short, it runs like this: as §3
In series [10] the test system is Escherichia coli. The series is described as §5. The series is classed as functional. In short, it runs like this: as §6
Where [11] appears, read: Klebsiella pneumoniae, read-out: MIC.
Where [12] appears, read: Staphylococcus aureus, read-out: MIC.
Where [13] appears, read: Proteus vulgaris, read-out: MIC.

In brackets after ≈: the same amount, converted by molar mass. Several values for one entry are separate records, joined by “and”; a condition that tells them apart may be missing. Equal entries are not always repeated.

As a reminder, the MIC is the lowest concentration that inhibits growth of the organism. Broadly, the ED50 is the midpoint of the dose-response relation. In the case of `CCn1cc(C(=O)O)c(=O)c2cc(F)c(N3CCNCC3)cc21` [NORFLOXACIN], the minimum inhibitory concentration (MIC) in the series with Serratia marcescens stood at 0.2 µg/mL (≈ 0.626 µM); in the series on Klebsiella pneumoniae (setting [11]), 0.05 µg/mL (≈ 0.157 µM); against Escherichia coli [1], 0.1 µg/mL (≈ 0.313 µM); against Pseudomonas aeruginosa, 0.78 µg/mL (≈ 2.44 µM); in the series with Staphylococcus aureus (setting [12]), 0.2 µg/mL (≈ 0.626 µM); in the series with Bacillus subtilis, 0.2 µg/mL (≈ 0.626 µM). Further, the minimum inhibitory concentration (MIC) in the series on Proteus vulgaris (setting [13]) was 0.05 µg/mL (≈ 0.157 µM). It took a dose of 7.68 mg/kg to reach the 50% effect level in the series with Escherichia coli [2] (ED50). Also, in series [3], the AUC is 0.98 µg/mL/h and 1.77 µg/mL/h.

With `CCn1cc(C=O)c(=O)c2cc(F)c(N3CCNCC3)cc21`, the minimum inhibitory concentration (MIC) against Serratia marcescens was less than 100 µg/mL; with Klebsiella pneumoniae (setting [11]) it was 3.12 µg/mL (≈ 10.3 µM); with Escherichia coli [1], 12.5 µg/mL (≈ 41.2 µM); in the series on Pseudomonas aeruginosa it was less than 100 µg/mL; in the series on Staphylococcus aureus (setting [12]), less than 100 µg/mL; in the series with Bacillus subtilis, 12.5 µg/mL (≈ 41.2 µM). Besides, in the series on Proteus vulgaris (setting [13]), the minimum inhibitory concentration (MIC) stood at 6.25 µg/mL (≈ 20.6 µM). Moreover, the Serum level result in the series on Mus musculus [4], in the series on Mus musculus [5], in the series with Mus musculus [6] and with Mus musculus [7] was “Not detected” throughout. Further, the ED50 in the series with Mus musculus [8] turned out to be 2.53 mg/kg.

Take `CCn1cc(C=O)c(=O)c2cc(F)c(N3CCN(C)CC3)cc21`: the minimal inhibitory concentration (MIC) against Serratia marcescens is 12.5 µg/mL (≈ 39.4 µM); in the series on Klebsiella pneumoniae (setting [11]), 1.56 µg/mL (≈ 4.92 µM); with Escherichia coli [1] it was 6.25 µg/mL (≈ 19.7 µM); in the series on Pseudomonas aeruginosa, less than 25 µg/mL; in the series with Staphylococcus aureus (setting [12]), 12.5 µg/mL (≈ 39.4 µM); with Bacillus subtilis, 3.13 µg/mL (≈ 9.86 µM). This molecule gave an MIC in the series on Proteus vulgaris of 1.56 µg/mL (≈ 4.92 µM). Moreover, the 50% effect level in the series with Mus musculus [9] (ED50) was put at a dose of 0.84 mg/kg.

As to `O=Cc1cn(C2CC2)c2cc(N3CCNCC3)c(F)cc2c1=O`, the MIC in the series on Serratia marcescens came out at 12.5 µg/mL (≈ 39.6 µM); with Klebsiella pneumoniae (setting [11]), 12.5 µg/mL (≈ 39.6 µM); against Escherichia coli [1], 3.13 µg/mL (≈ 9.93 µM); in the series on Pseudomonas aeruginosa, 50 µg/mL (≈ 159 µM); with Staphylococcus aureus (setting [12]), 25 µg/mL (≈ 79.3 µM); in the series with Bacillus subtilis, 6.25 µg/mL (≈ 19.8 µM). Also, the minimum inhibitory concentration (MIC) in the series with Proteus vulgaris (setting [13]) turned out to be 3.13 µg/mL (≈ 9.93 µM). In the series with Mus musculus [8], this molecule came in with an ED50 of 0.49 mg/kg.

As to `CCn1cc(C(=O)O)c(=O)c2cc(F)c(N3CCN(C)CC3)cc21` [PEFLOXACIN], the MIC with Klebsiella pneumoniae came out at 0.05 µg/mL (≈ 0.15 µM); with Klebsiella pneumoniae (setting [11]), 0.05 µg/mL (≈ 0.15 µM); in the series on Staphylococcus aureus it was 0.39 µg/mL (≈ 1.17 µM); with Staphylococcus aureus (setting [12]), 0.39 µg/mL (≈ 1.17 µM); against Proteus vulgaris, 0.05 µg/mL (≈ 0.15 µM); in the series with Proteus vulgaris (setting [13]) it was 0.05 µg/mL (≈ 0.15 µM). Moreover, the ED50 in the series with Escherichia coli [10] is 1.67 mg/kg; with Escherichia coli [10] (Escherichia coli, po) it was 1.67 mg/kg.
